ChEMBL document CHEMBL2311521, “Design, synthesis, characterization and biological evaluation of novel pyrazole integrated benzophenones” (2013)

What was measured:
Rattus norvegicus [1] = assay: Antiinflammatory activity in rat assessed as inhibition of carrageenan-induced hind paw edema at 100 mg/kg, po administered 1 hr before carrageenan-challenge measured after 3 hrs
Rattus norvegicus [2] = assay: Antiinflammatory activity in rat assessed as inhibition of carrageenan-induced hind paw edema at 100 mg/kg, po administered 1 hr before carrageenan-challenge measured after 1 hr; format: functional
Procedure, shortened: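 Rats (n = 6 per group) were dosed orally, with the vehicle group given 1% w/v gum acacia at 10 ml/kg p.o. One hour after dosing, 0.1 ml of 1% w/v carrageenan was injected subplantar into the hind paw. Paw volume was measured by plethysmometer volume displacement, immersing the paw to the lateral malleolus, at 1, 3 and 6 h after carrageenan.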

Rattus norvegicus [3] = assay: Antiinflammatory activity in rat assessed as inhibition of carrageenan-induced hind paw edema at 100 mg/kg, po administered 1 hr before carrageenan-challenge measured after 6 hrs
[4] = system: Radical scavenging activity; assay: Antioxidant activity of the compound assessed as DPPH radical scavenging activity at 100 uM after 20 mins; format: functional
Procedure, shortened: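 Sample solution (0.1 mM) was mixed with an equal volume of 0.1 mM DPPH in ethanol. After 20 min at room temperature, DPPH reduction was read as absorbance at 517 nm.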

[5] = target: T1, Prostaglandin G/H synthase 1 (Ovis aries) (UniProt P05979); assay: Inhibition of ovine COX1 peroxidase activity assessed as appearance of oxidized N,N,N,N'-tetramethyl-p-phenylenediamine by colorimetric analysis relative to control; parameters: concentration or dose not given beside the values; settings: concentration not given here
T1 sequence (whole entry): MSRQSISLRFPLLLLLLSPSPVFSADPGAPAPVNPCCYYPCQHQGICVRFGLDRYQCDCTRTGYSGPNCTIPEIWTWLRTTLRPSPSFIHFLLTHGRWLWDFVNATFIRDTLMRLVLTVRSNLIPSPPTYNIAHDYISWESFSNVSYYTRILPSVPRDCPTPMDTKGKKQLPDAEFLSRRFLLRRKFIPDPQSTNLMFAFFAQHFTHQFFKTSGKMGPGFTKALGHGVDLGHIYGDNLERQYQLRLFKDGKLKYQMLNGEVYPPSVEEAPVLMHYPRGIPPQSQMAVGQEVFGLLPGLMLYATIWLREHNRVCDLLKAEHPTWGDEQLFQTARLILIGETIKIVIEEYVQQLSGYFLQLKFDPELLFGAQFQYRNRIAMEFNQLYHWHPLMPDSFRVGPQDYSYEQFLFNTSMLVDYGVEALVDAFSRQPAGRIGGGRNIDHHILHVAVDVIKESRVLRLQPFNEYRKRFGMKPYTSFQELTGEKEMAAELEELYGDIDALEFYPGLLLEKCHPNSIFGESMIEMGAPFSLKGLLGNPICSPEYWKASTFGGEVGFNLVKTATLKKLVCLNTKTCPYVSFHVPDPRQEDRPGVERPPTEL
Procedure, shortened: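 Colorimetric ovine COX inhibitor screening kit: assay buffer, heme, COX-1 enzyme and sample (0.1 mM), with peroxidase activity read by absorbance at 590 nm. Percent inhibition = (1 − T/C) × 100, where C is the uninhibited well. Determinations were run in duplicate.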

[6] = Antioxidant activity assessed as hydroxyl radical scavenging activity at 100 uM after 5 mins; format: functional
[7] = Antioxidant activity assessed as superoxide radical scavenging activity at 100 uM after 5 mins by NBT reduction assay; format: functional
Procedure, shortened: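 Superoxide scavenging by NBT reduction in buffer (100 mM, pH 7.4) with NBT and sample (0.1 mM). The reaction was started by adding PMS, incubated 5 min at room temperature, and read by absorbance at 560 nm.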

Row | SMILES | inhibition [5] [%] | Activity (Rattus norvegicus [1]) [mL] | Activity (Rattus norvegicus [2]) [mL] | Activity (Rattus norvegicus [3]) [mL] | Activity [4] [%] | Activity [6] [%] | Activity [7] [%]
1 | COc1cc(OC)c(-c2ccnn2C)c(O)c1C(=O)c1ccccc1F | 58.3 | 1.06 | 1.1 | 0.96 | 31.5 | – | –
2 | COc1cc(OC)c(-c2ccnn2C)c(O)c1C(=O)c1cccc(Cl)c1Cl | 58.3 | 1.39 | 0.9 | 1.29 | 29.6 | – | –
3 | COc1cc(OC)c(-c2ccnn2C)c(O)c1C(=O)c1cc(Cl)ccc1Cl | 52.4 | 1.1 | 1.01 | 1.11 | 31.2 | – | –
4 | COc1ccc(C(=O)c2c(OC)cc(OC)c(-c3ccnn3C)c2O)cc1 | 61.4 | 0.89 | 0.89 | 0.99 | 48.9 | – | –
5 | O=C1O[C@H]([C@@H](O)CO)C(O)=C1O | – | – | – | – | 81.5 | 52 | 78.3
6 | COc1ccc2c(c1)c(CC(=O)O)c(C)n2C(=O)c1ccc(Cl)cc1 [INDOMETHACIN] | – | 0.95 | 0.86 | 0.78 | – | – | –
7 | COc1cc(OC)c(-c2ccnn2C)c(O)c1C(=O)c1ccc(F)cc1F | 55.8 | 1.05 | 1.12 | 1.17 | 43.6 | – | –
8 | COc1cc(OC)c(-c2ccnn2C)c(O)c1C(=O)c1ccc(Cl)cc1Cl | 61.7 | 1.22 | 0.59 | 1.62 | 26.1 | – | –

More lines, main results first:

Row | inhibition [5] [%] | SMILES | Activity (Rattus norvegicus [1]) [mL] | Activity (Rattus norvegicus [2]) [mL] | Activity (Rattus norvegicus [3]) [mL] | Activity [4] [%] | Activity [6] [%] | Activity [7] [%]
9 | 59.1 | COc1cc(OC)c(-c2ccnn2C)c(O)c1C(=O)c1cccc(Br)c1 | 1 | 0.92 | 0.91 | 40.2 | – | –
10 | 57.5 | COc1cc(OC)c(-c2ccnn2C)c(O)c1C(=O)c1ccccc1 | 1.11 | 0.81 | 1.22 | 36.2 | – | –
11 | 55.8 | COc1cc(OC)c(-c2ccnn2C)c(O)c1C(=O)c1cccc(C(F)(F)F)c1 | 1.44 | 0.93 | 1.55 | 28 | – | –
12 | 61.7 | COc1cc(OC)c(-c2ccnn2C)c(O)c1C(=O)c1cccc(F)c1 | 1.2 | 0.92 | 1.63 | 34.5 | – | –
